Only some compounds are listed: those with a hit (about 4.9% of all), similar ones and a draw of the others.
NF-kB expr up: activators of NF-kB expression in neurons, primary screen, cell-based, HTS; human neuronal cells, NF-kB reporter expression; active compounds read high; fold change at 12.5 µM; AID 1239, 2008; actives 1.6% (n = 190,000); in the data active = fold change above about 3.3
STAT1 blocker: STAT1 signaling inhibitors, primary screen, cell-based, HTS, luciferase reporter. inhibition, % at 5.5 µM. NIH 3T3 STAT1-luciferase reporter, IFN-gamma, luminescence. actives 0.35% (n = 200,000);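 active = inhibition above a set limit, the mean inhibition across all tested compounds plus 3 SD, cut at about 34% in these data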;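 note: 0% = IFN-gamma with DMSO and 100% = IFN-gamma with 300 µM nifuroxazide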
STAT3 inh: IL-6 driven STAT3 reporter inhibitors, primary screen, U3A cells, luciferase, luminescence, MLSCN library. IL-6 STAT3-luciferase reporter; host cell line lacks STAT1. inhibition, % at 5.5 µM. actives 0.89% (n = 190,000). AID 862, 2007;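 active = inhibition above the mean inhibition across all screened compounds plus 3 SD, cut at about 44% in these data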;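 note: 0% = DMSO only wells and 100% = 100 µM nifuroxazide control wells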
STAT3 activator: IL-6 driven STAT3 reporter potentiators, primary screen, U3A cells, luciferase, luminescence, MLSCN library; IL-6 STAT3-luciferase reporter; 100% = signal with IL-6 EC80 alone; activation (% of control), % at 5.6 µM; actives 0.91% (n = 190,000); AID 871, 2007;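 active = activation above the screen-wide mean of compound activation plus 3 SD, cut at about 130% in these data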;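 note: 0% = background luminescence of wells with medium and substrate only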
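Detection: reporter luminescence signal / Assay system: STAT1-lacking human U3A cells, STAT3 luciferase reporter / Incubation: compound pre-incubation 1 h before IL-6, then 6 h stimulation at 37 °C / Control set: IL-6-only high control / Read-out: % activation relative to IL-6 control / Probe or stimulus: Interleukin-6, 33 ng/mL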
APP 5'UTR act: activators of APP 5'UTR luciferase reporter, primary screen, SH-SY5Y cells; SH-SY5Y APP 5'UTR luciferase reporter, luminescence; zero percent = DMSO vehicle wells; activation, % at 2 µM; AID 1276, 2008; actives 1% (n = 190,000);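 active = activation above a set limit, based on mean plus 3 SD of controls, cut at about 140% in these data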
STAT1 activator: STAT1 signaling activators, primary screen, cell-based, HTS, luciferase reporter. NIH 3T3 STAT1-luciferase reporter, IFN-gamma, luminescence; 100% = IFN-gamma alone, no compound. activation (% of control), % at 5.5 µM. actives 2.6% (n = 200,000). AID 932, 2007;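 active = activation above the screen-wide mean activation plus 3 SD, cut at about 130% in these data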;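 note: raw ratio to IFN-gamma control signal so 100% means no change and 0% no light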
* marks the source's active call; other numbers are inactive results.

What do the screens show for `CC/C(=N\NC(=O)c1c[nH]c2ccccc12)c1cccs1`?
NF-kB expr up: 2.1; STAT1 blocker: -41; STAT3 inh: -12; STAT3 activator: 115; APP 5'UTR act: 96; STAT1 activator: 136*

What do the screens show for `COc1cc(/C=C(\C#N)c2nc3ccccc3[nH]2)c([N+](=O)[O-])cc1OCc1ccccc1`?
NF-kB expr up: 0.43; STAT1 blocker: -5; STAT3 inh: -36; STAT3 activator: 137*; APP 5'UTR act: 33; STAT1 activator: 104

Results for CCC(Sc1nc(N)c(NC(=O)c2ccc(OC)cc2)c(=O)[nH]1)C(=O)O (configuration not stated) ?
NF-kB expr up: 1.1; STAT1 blocker: -2; STAT3 inh: -6; STAT3 activator: 105; APP 5'UTR act: 0; STAT1 activator: 102

How did O=C(Oc1ccc2ccccc2c1Cl)N1CCCC1 do in these assays?
NF-kB expr up: 5.1*; STAT1 blocker: -48; STAT3 inh: -11; STAT3 activator: 114; APP 5'UTR act: 143*; STAT1 activator: 144*

How did CCSc1ncnc2c1sc1nc3c(cc12)COC(C)(C)C3 do in these assays?
NF-kB expr up: 3.1; STAT1 blocker: -24; STAT3 inh: 17; STAT3 activator: 88; APP 5'UTR act: 77; STAT1 activator: 122

What do the screens show for `CCCCOc1ccc(-c2cnc3ccccc3n2)cc1`?
NF-kB expr up: 3.6*; STAT1 blocker: -55; STAT3 inh: 42; STAT3 activator: 64; STAT1 activator: 149*

How did O=C(Nc1nc2ccc(Cl)cc2s1)c1ccc(Br)o1 do in these assays?
NF-kB expr up: 3.5*; STAT1 blocker: -52; STAT3 inh: 14; STAT3 activator: 87; APP 5'UTR act: 112; STAT1 activator: 148*

What do the screens show for `COC(=O)c1sc2cc([N+](=O)[O-])cc(SCC(C)C)c2c1N`?
NF-kB expr up: 1.2; STAT1 blocker: 0; STAT3 inh: -13; STAT3 activator: 108; APP 5'UTR act: 3; STAT1 activator: 102

Results for Cc1ccc(-c2cnn(-c3cccc([N+](=O)[O-])c3)c2N)cc1 ?
NF-kB expr up: 2.9; STAT1 blocker: -47; STAT3 inh: 12; STAT3 activator: 99; APP 5'UTR act: 96; STAT1 activator: 142*

How did CN(C)c1ccc(NC(=O)Nc2cccc(Cl)c2)cc1 do in these assays?
NF-kB expr up: 7.2*; STAT1 blocker: -38; STAT3 inh: 8; STAT3 activator: 97; APP 5'UTR act: 181*; STAT1 activator: 135*

Results for COCCN(C(=O)c1ccccc1OC)c1nnc(C)s1 ?
NF-kB expr up: 1.4; STAT1 blocker: 0; STAT3 inh: -36; STAT3 activator: 134*; APP 5'UTR act: 16; STAT1 activator: 100

Results for COCc1cc(=O)[nH]c(/N=C(\N)Nc2cccc(Cl)c2)n1 ?
NF-kB expr up: 1.3; STAT1 blocker: -8; STAT3 inh: 14; STAT3 activator: 90; APP 5'UTR act: 4; STAT1 activator: 106

What do the screens show for `COc1ccc(CCc2nc(-c3ccc(-n4cccc4)cc3)no2)cc1`?
NF-kB expr up: 1.2; STAT1 blocker: 0; STAT3 inh: 23; STAT3 activator: 88; APP 5'UTR act: 11; STAT1 activator: 100

Results for CCc1cc2c(=O)[nH]c(N3CCCC3)nc2s1 ?
NF-kB expr up: 1.4; STAT1 blocker: -10; STAT3 inh: -13; STAT3 activator: 109; APP 5'UTR act: 15; STAT1 activator: 112

How did COc1ccc([N+](=O)[O-])cc1NCc1ccccc1 do in these assays?
NF-kB expr up: 1.6; STAT1 blocker: -48; STAT3 inh: -11; STAT3 activator: 110; APP 5'UTR act: 10; STAT1 activator: 143*

Results for O=C(CCCOc1ccccc1)Nc1nc2ccccc2[nH]1 ?
NF-kB expr up: 1.5; STAT1 blocker: -32; STAT3 inh: 10; STAT3 activator: 95; APP 5'UTR act: 62; STAT1 activator: 130*

How did Cc1cc(N2CCC(C)CC2)n2nc(C)c(-c3ccccc3)c2n1 do in these assays?
NF-kB expr up: 1.1; STAT1 blocker: 2; STAT3 inh: -6; STAT3 activator: 107; APP 5'UTR act: -4; STAT1 activator: 98
